ChEMBL document CHEMBL1629558, “Effect of electrical current on the activities of antimicrobial agents against Pseudomonas aeruginosa, Staphylococcus aureus, and Staphylococcus epidermidis biofilms” (2009)
Converted amounts (≈) assume the structure as drawn.

Tests used:
Format in all cases: functional
[1] = system: Staphylococcus aureus; assay: Antimicrobial activity against Staphylococcus aureus Xen 30 by broth microdilution method
In short: (§1)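 Planktonic MICs determined by CLSI broth microdilution; strains (MRSA Xen 30, P. aeruginosa Xen 5) stored at −70°C.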

[2] = system: Staphylococcus epidermidis; assay: Antimicrobial activity against Staphylococcus epidermidis Xen 43 by broth microdilution method
[3] = system: Staphylococcus aureus; assay: Antimicrobial activity against Staphylococcus aureus Xen 30 biofilm assessed as log10 CFU/cm'2 in bacterial count
In short: (§2)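 Biofilms grown on Teflon coupons in a CDC biofilm reactor (1 ml of 10^8 CFU/ml inoculum, 37°C shaking 18 h, then 18 h at room temperature). Coupons then sat 24 h at room temperature in flow chambers with fresh medium ± drug ± direct current via graphite electrodes. Biofilm removed by vortex plus 5 min sonication, plated on blood agar (37°C, 5% CO2, 48 h). Triplicate; mean log10 CFU/cm2.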

[4] = system: Staphylococcus aureus; assay: Antimicrobial activity against Staphylococcus aureus Xen 30 biofilm assessed as log10 CFU/cm'2 in bacterial count in presence of 2000 microamperes of electric current by bioelectric effect assay; in short: as §2
[5] = system: Staphylococcus epidermidis; assay: Antimicrobial activity against Staphylococcus epidermidis Xen 43 biofilm assessed as log10 CFU/cm'2 in bacterial count; in short: as §2
[6] = system: Staphylococcus epidermidis; assay: Antimicrobial activity against Staphylococcus epidermidis Xen 43 biofilm assessed as log10 CFU/cm'2 in bacterial count in presence of 200 microamperes of electric current by bioelectric effect assay; in short: as §2
[7] = system: Pseudomonas aeruginosa; assay: Antimicrobial activity against Pseudomonas aeruginosa Xen 5 by broth microdilution method; in short: as §1
[8] = system: Pseudomonas aeruginosa; assay: Antimicrobial activity against Pseudomonas aeruginosa Xen 5 biofilm assessed as log10 CFU/cm'2 in bacterial count; in short: as §2
[9] = system: Pseudomonas aeruginosa; assay: Antimicrobial activity against Pseudomonas aeruginosa Xen 5 biofilm assessed as log10 CFU/cm'2 in bacterial count in presence of 200 microamperes of electric current by bioelectric effect assay; in short: as §2
[10] = system: Staphylococcus epidermidis; assay: Antimicrobial activity against Staphylococcus epidermidis Xen 43 biofilm assessed as log10 CFU/cm'2 in bacterial count in presence of 2000 microamperes of electric current by bioelectric effect assay; in short: as §2
[11] = system: Pseudomonas aeruginosa; assay: Antimicrobial activity against Pseudomonas aeruginosa Xen 5 biofilm assessed as log10 CFU/cm'2 in bacterial count in presence of 2000 microamperes of electric current by bioelectric effect assay; in short: as §2
[12] = system: Staphylococcus aureus; assay: Antimicrobial activity against Staphylococcus aureus Xen 30 biofilm assessed as log10 CFU/cm'2 in bacterial count in presence of 200 microamperes of electric current by bioelectric effect assay
In short: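 MRSA Xen 30 biofilms grown on Teflon coupons (12.5 mm) in a CDC biofilm reactor seeded with 1 ml of 10^8 CFU/ml: 18 h 37°C with shaking, then 18 h room temperature. Coupons were exposed in flow chambers to fresh medium ± antimicrobial with direct current for 24 h at room temperature. Biofilm was dislodged by vortex and sonication, then plated on blood agar. Counts are mean log10 CFU/cm2 from triplicate experiments.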

[13] = system: Staphylococcus aureus; assay: Antimicrobial activity against Staphylococcus aureus Xen 30 biofilm assessed as log10 CFU/cm'2 in bacterial count in presence of 20 microamperes of electric current by bioelectric effect assay; in short: as §2

SMILES	MIC [1] [µg/mL]	MIC [2] [µg/mL]	log10cfu [3]	log10cfu [4]	log10cfu [5]	log10cfu [6]	MIC [7] [µg/mL]	log10cfu [8]	log10cfu [9]	log10cfu [10]	log10cfu [11]	log10cfu [12]	log10cfu [13]
CC[C@H]1OC(=O)[C@H](C)[C@@H](O[C@H]2C[C@@](C)(OC)[C@@H](O)[C@H](C)O2)[C@H](C)[C@@H](O[C@@H]2O[C@H](C)C[C@H](N(C)C)[C@H]2O)[C@](C)(O)C[C@@H](C)C(=O)[C@H](C)[C@@H](O)[C@]1(C)O [ERYTHROMYCIN]	0.5 (≈ 0.681 µM)	0.125 (≈ 0.17 µM)	-0.17	0.27	0.7	2.04	–	–	–	–	–	–	–
NC[C@H]1O[C@H](O[C@H]2[C@H](O)[C@@H](O[C@H]3O[C@H](CO)[C@@H](O)[C@H](N)[C@H]3O)[C@H](N)C[C@@H]2N)[C@H](N)C[C@@H]1O [TOBRAMYCIN]	4 (≈ 8.56 µM)	0.25 (≈ 0.535 µM)	0.86	2	0.2	–	1 (≈ 2.14 µM)	1.69	2.48	3.08	–	–	–
O=C(O)c1cn(C2CC2)c2cc(N3CCNCC3)c(F)cc2c1=O [CIPROFLOXACIN]	–	–	–	–	–	–	–	-0.63	–	–	1.86	–	–
CN[C@H](CC(C)C)C(=O)N[C@H]1C(=O)N[C@@H](CC(N)=O)C(=O)N[C@H]2C(=O)N[C@H]3C(=O)N[C@H](C(=O)N[C@H](C(=O)O)c4cc(O)cc(O)c4-c4cc3ccc4O)[C@H](O)c3ccc(c(Cl)c3)Oc3cc2cc(c3O[C@@H]2O[C@H](CO)[C@@H](O)[C@H](O)[C@H]2O[C@H]2C[C@](C)(N)[C@H](O)[C@H](C)O2)Oc2ccc(cc2Cl)[C@H]1O [VANCOMYCIN]	–	–	-0.31	–	0.7	–	–	–	–	2.09	–	1.59	–
CO/N=C(\C(=O)N[C@@H]1C(=O)N2C(C(=O)[O-])=C(C[N+]3(C)CCCC3)CS[C@H]12)c1csc(N)n1	–	–	–	–	–	–	2 (≈ 4.16 µM)	0.96	–	–	1.43	–	–
CC(=O)NC[C@H]1CN(c2ccc(N3CCOCC3)c(F)c2)C(=O)O1 [LINEZOLID]	–	1 (≈ 2.96 µM)	0.62	1.51	0.22	0.63	–	–	–	–	–	–	–
CN(C)c1ccc(O)c2c1C[C@H]1C[C@H]3[C@H](N(C)C)C(O)=C(C(N)=O)C(=O)[C@@]3(O)C(O)=C1C2=O [MINOCYCLINE]	4 (≈ 8.74 µM)	1 (≈ 2.19 µM)	0.7	–	-0.18	3.32	–	–	–	–	–	–	2.04
CCCCCCCCCC(=O)N[C@@H](Cc1c[nH]c2ccccc12)C(=O)N[C@H](CC(N)=O)C(=O)N[C@@H](CC(=O)O)C(=O)N[C@@H]1C(=O)NCC(=O)N[C@@H](CCCN)C(=O)N[C@@H](CC(=O)O)C(=O)N[C@H](C)C(=O)N[C@@H](CC(=O)O)C(=O)NCC(=O)N[C@H](CO)C(=O)N[C@@H]([C@H](C)CC(=O)O)C(=O)N[C@@H](CC(=O)c2ccccc2N)C(=O)O[C@@H]1C	1 (≈ 0.617 µM)	0.125 (≈ 0.0771 µM)	1.63	–	-0.38	–	–	–	–	1.2	–	1.94	–
CO[C@H]1/C=C/O[C@@]2(C)Oc3c(C)c(O)c4c(O)c(c(/C=N/N5CCN(C)CC5)c(O)c4c3C2=O)NC(=O)/C(C)=C\C=C\[C@H](C)[C@H](O)[C@@H](C)[C@@H](O)[C@@H](C)[C@H](OC(C)=O)[C@@H]1C [RIFAMPIN]	2 (≈ 2.43 µM)	≤ 0.125	0.86	1.78	0.17	–	–	–	–	2.5	–	–	–
COc1c(N2C[C@@H]3CCCN[C@@H]3C2)c(F)cc2c(=O)c(C(=O)O)cn(C3CC3)c12 [MOXIFLOXACIN]	2 (≈ 4.98 µM)	≤ 0.125	1.33	–	-0.41	–	–	–	–	0.82	–	–	2.1
